Measured values: the EternaBench riboswitch data

Test system: MS2 coat protein
Assay: apparent Kd, MS2 coat protein; higher = weaker binding; RNA-MaP array; FMN 200 µM where present
Outline: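 In 100 mM Tris-HCl pH 7.5, 80 mM KCl, 4 mM MgCl2, BSA, DTT, yeast tRNA and Tween-20, SNAP-549-labelled MS2 coat protein was titrated from 0.7 or 1.5 nM, doubling to 3 µM, over designs transcribed by stalled E. coli RNA polymerase on Illumina sequencing-chip clusters. This was done first without ligand, then with ligand held constant. After green signal was normalised to red-channel RNA signal and control-cluster median Fmax, the apparent Kd was taken as the median of filtered per-cluster binding-curve fits.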

[1] = designed as: OFF switch for flavin mononucleotide, no ligand
[2] = ligand present: flavin mononucleotide, designed as: OFF switch for flavin mononucleotide
[3] = designed as: ON switch for flavin mononucleotide, no ligand
[4] = ligand present: flavin mononucleotide, designed as: ON switch for flavin mononucleotide

| Sequence | apparent Kd [1] | apparent Kd [2] | apparent Kd [3] | apparent Kd [4] |
| --- | --- | --- | --- | --- |
| CUUUUGUGAGGAUAUCAGUAGUAAAUAAAUAAAAUUAUUACUGAGAAGGCACAUGAGGAUCACCCAUGUUCCUC | 40.1 nM | 192 nM | – | – |
| AAAAAACAUGAGGAUCACCCAUGUAAGGAUAUGCUGAAAAACACGGAAAAAACGUGCAGCAGAAGGUACAAAAG | 59.5 nM | 85.9 nM | – | – |
| UUUACAUGAGGAUCACCCAUGUUUAGAAAGAUUAAUUUAAGUGAGGAUAUACAUAAUAAUAAAUUGUAGAAGGCACUGGGUACA | – | – | 19.3 nM | 20.6 nM |
| GCCAGUUAUGUAGGAUAUGCGCGGCGAGCCUGUGCAGAAGGACAUGAGGAUCACCCAUGUGUUGCGGUCUGAGUACUGAUCGCC | 32.9 nM | 208 nM | – | – |
| UAUUAGUAAGGAUAUGAGACGUAGGACUUCGGUCCUACGUCUCAGAAGGUACAUGAGGAUCACCCAUGUUUAUU | 17.1 nM | 26.1 nM | – | – |
| AAAAGACAUGAGGAUCACCCAUGUCAAGACGUGGGAGGAUAUGCAUGGAAAACAUGCUGUGCAGAAGGCCCGUGUC | – | – | 25.6 nM | 17.9 nM |
| UUUUUUGUUGUGAGGAUAUCGUAUUCUUUUUGUUACGAGAAGGCACAUGAGGAUCACCCAUGUUUCUUGAUGUU | 15.8 nM | 27.3 nM | – | – |
| GCGUUGUACGAGAAGGCCAAUACAUGAGGAUCACCCAUGUUAAGUUGUUUUGGAGGAUAUCGAUCACUUACAAUAAUGCAACGC | 7.23 nM | 6.31 nM | – | – |
| GUGCACACUCGAGGAUAUCGGAGUUUUUUUCUUCGAGAAGGCGAUUCGUGCCGUGUUAUUUUGGACAUGAGGAUCACCCAUGUG | – | – | 79.9 nM | 34.4 nM |
| GUUAUAAAGGUAGGAUAUUGUAUUAUAAUUAAAUAAGAAGGAUCUCACAUGAGGAUCACCCAUGUAAGAGGAUCACCCAUGUAG | 20.1 nM | 14.6 nM | – | – |
| CCUUUUGUAUAAGGAUAUGUAACAAGGUGUAGGUUUGUAGGACUUGCGCUUACAGAAGGUAUACAUGAGGAUCACCCAUGUCGA | 29.9 nM | 157 nM | – | – |
| GUCUUGUUAGGAUAUCUUACUUUUGCAUCAUAGUAACCAUUGGAGAAGGGACAUGAGGAUCACCCAUGUUUGGU | 34.6 nM | 30 nM | – | – |
| GUAGAACAUGAGGAUCACCCAUGUGAAGACGCAUGAGGAUAUGUCCGUACCUAGCAUACGAUAGAAGGCAUGGUAC | – | – | 69.2 nM | 88.2 nM |
| CGGAUGUCAGGAUAUCGUGCAUACAACGAAAGUUCUAUGUGCGAGAAGGGACAUGAGGAUCACCCAUGUUAACG | 59.5 nM | 250 nM | – | – |
| UAUAUGUGAGGAUAUCAGGUGUGCUAGCGUACUGGUACAUCUGAGAAGGCACAUGAGGAUCACCCAUGUAUCUU | 29.7 nM | 110 nM | – | – |
| GUAGCUAUCGGAGGAUAUUCAUACCGGAAACGGACAUGAGGAUCACCCAUGUGGCGAAAGCCUUGGGAGAAGGCAGAUAGCUAC | – | – | 693 nM | 28.6 nM |
| AAACACGGACAUGAGGAUCACCCAUGUGGCGAAAGCCUAGGGAGAAGGCAGUAUGCAAAGCAUUCUGAGGAUAUUCAUACCGUG | – | – | 160 nM | 13.4 nM |
| GCUAGUCAUGUCAGGAUAUGCUGUACCUUGGUACAGCAGAAGGGACAUGAGGAUCACCCAUGUGCCUAACUAGC | 39 nM | 416 nM | – | – |
| UUUCUCGUUGUGAGGAUAUCGUUUUUGUUUUGGAUCGAGAAGGCACAUGAGGAUCACCCAUGUUUGUUGUGGUU | 119 nM | 87.7 nM | – | – |
| CAAAAGGAAGGAUAUACAUGUUAAUUAUCCGAAGAUGUCGUACAUGAGGAUCACCCAUGUAGAAGGUCCAAAAC | 30.3 nM | 78.7 nM | – | – |
| AGUUAAUAUCGAGGAUAUCCUCAUCUACAUGAGGAUCACCCAUGUAAACAUGGAGAAGGCGAUAUUAACAGCAUGUUACAUGCA | – | – | 259 nM | 14.9 nM |
| AAGGAUCGAGGAUAUACAUAGAUACAGAUUCAUGUAGAACUACAUGAGGAUCACCCAUGUAGAAGGCGAUCCUA | 38.4 nM | 291 nM | – | – |
| GUAGAGUAAGGAUAUUGUGAAUAGGAUAGAAUGGUUAGAAACAAGAAGGUACAUGAGGAUCACCCAUGUAAUGU | 22.1 nM | 19.8 nM | – | – |
| AAUAAACACACAGGAUAUAGCAUCGUCGGUAUGAACUUAAAGACGACGAUGCUAGAAGGGUGAACACAUGAGGAUCACCCAUGU | – | – | 232 nM | 39.1 nM |
| UCUUAUUGCAAGGAUAUGCAAAUUAUUAUUAAUGCAGAAGGUGCUACAUGAGGAUCACCCAUGUUUCCGGGUUU | 45 nM | 161 nM | – | – |
| GUCGGGUCUCACGCGUCGGUCCACAUGAGGAUCACCCAUGUCAAGGAUAUAGCGUCUUCCGGGCGUUAGAAGGUGGCCAUUGGU | 26.6 nM | 61 nM | – | – |
| CAUGUGUAAGGAUAUGACAAUGGUAUCGAAAGAUACCAUUGUCAGAAGGUACAUGAGGAUCACCCAUGUGGAUC | 198 nM | 91 nM | – | – |
| AUAUCCAAUCAAGGAUAUGUAUUAAAGAUUUGAAAACAUGAGGAUCACCCAUGUAUAUGGUGGGAACAGAAGGUGAAUAAGUAA | 140 nM | 164 nM | – | – |

| Sequence | apparent Kd [1] | apparent Kd [2] | apparent Kd [3] | apparent Kd [4] |
| --- | --- | --- | --- | --- |
| GUUAUACAUGAGGAUCACCCAUGUCAAUGUAGUCGAGGAUAUGGGCAGCUAUGAGGCGUACUAGAAGGCGAUGAGU | – | – | 156 nM | 44.5 nM |
| AAAAAAAAAAGGCAGGAUAUCUAAAAAAAAACAUGAGGAUCACCCAUGUAAAAAAAAAAAAAGUGGGAGAAGGGCCAAAAAAAAAA | – | – | 35.9 nM | 18.1 nM |
| CGCUGUCACGCAGGAUAUGCAUUGGAUUACAAUGCAGAAGGGCGAUUACAUGAGGAUCACCCAUGUGUAGACAGUGAAGAAGAG | – | – | 300 nM | 42.3 nM |
| AUAGCCGGGAGGUAAACUCGUGCGGCAGAAGGGUGAUACUGGACAUGAGGAUCACCCAUGUGCACACAGGAUAUGCCCGCGAGC | – | – | 159 nM | 33.3 nM |
| GAGGACUGUAAAUUAACUCAAAUACAUGAGGAUCACCCAUGUAAGGAUAUCGUCAGGAAUACUGACGAGAAGGUACAUCAGUCC | 14.4 nM | 20 nM | – | – |
| CACAAGAAAGUCGAACGUGUAACGAGAAGGUCUACAUCACAACAUGAGGAUCACCCAUGUGAUAAGAAGGAUAUUGUUGCGCGG | 8.76 nM | 8.32 nM | – | – |
| UUACCUCAUGAGAAGGACAUGAGGAUCACCCAUGUAGGAUAUCAUGGGUCAGUGGAAUUGAAUCUUCGGAUUCAAUAACUCUAU | – | – | 114 nM | 34.5 nM |
| CUGUAACAUGAGGAUCACCCAUGUCAGGAUAUCUAUCAUAGCAUCGAAAGAUGCGGGUAGAGAAGGGACUAUCC | 17 nM | 18.2 nM | – | – |
| UUUGCAUUCCGAGGAUAUUCUUUUAUUGUCUUCACAUGAGGAUCACCCAUGUGGCGCUUGCGCCGGGAGAAGGCGGUUUGCUUU | – | – | 23.9 nM | 24.5 nM |
| CAAUUUAUAACAGGAUAUAUAAUACAAUGGUUAAUAGAAGGGUUUAAUACAUGAGGAUCACCCAUGUCAUGUGUCAUAAUUACC | 23 nM | 17.1 nM | – | – |
| ACAUGAGGAUCACCCAUGUUCACAUAGGAUAUUGAUUUUAUUGGUUUUAGAAUAGUUAUUAAGCUCAAGAAGGAUGCCAGUUGU | – | – | 12.4 nM | 9.97 nM |
| AAGCCUACAAUGGUGUAAUGUACAUGAGGAUCACCCAUGUACAGAAGGUGGAAUGUAAAAGGUGCCAAGGAUAUGUAUGCGGGU | 12.6 nM | 16.4 nM | – | – |
| AAUAGUAUUGUAGGAUAUGUUAUUUUCUAACAUGAGGAUCACCCAUGUAAUAUAGGGUUGUUUCUACAGAAGGACAAUUUAUUA | – | – | 509 nM | 387 nM |
| ACAUACAUUCGAGGAUAUCGGUGAUUAAUAAUACGAGAAGGCGAUUUAAGAUAUAAAAUUUUAGACAUGAGGAUCACCCAUGUA | – | – | 27.9 nM | 23.9 nM |
| UGAUGUCGCGAGGAUAUCCAAGAGGACUUUCUGGGAGAAGGUGCGACAUGAGGAUCACCCAUGUCAUAAGGAGU | 109 nM | 287 nM | – | – |
| AUUGUAAUGUCAGGAUAUAUUAUUUUUUACAUAGUAGAAGGGAUAAUUAUACUCAUGUACAUGAGGAUCACCCAUGUUAAAUAU | – | – | 58.8 nM | 24.8 nM |
| ACAAAUGGAGGAUAUACAUGAGGAUCACCCAUGUUUAUCCUACAUAUGUGAUAAUAAUGUAGAAGGCCAUAUGA | 12.3 nM | 12.3 nM | – | – |
| GGAUGUCAAAGACAUCCAUAACGAACAUGAGGAUCACCCAUGUAGGAUAUGCUACUCAAAGAGUAGCAGAAGGACAUGUGCCUU | 33.6 nM | 269 nM | – | – |
| GGGUGGCGUAGAGGAUAUAUGGUACAUGAGGAUCACCCAUGUGCAUAUGAUGUUCAUGUUUAUGUAUAGAAGGCUACGUCGCUA | – | – | 40.6 nM | 42.8 nM |
| GACUGUCUAGGAUAUGCGACGUUUUACAUGAGGAUCACCCAUGUUGUCUGCGUGUGUGUGGCAGAAGGAGACAAAC | 13 nM | 19.9 nM | – | – |
| GCACGAGACUAAGGAUAUGGUGUACCUACAUGAAACAUGAGGAUCACCCAUGUAGUAAGUAUGAUUCAGAAGGUAGAGACGUGC | – | – | 30.4 nM | 18.3 nM |
| CAAGUCAUAGCUUCUUAGCCAGCCAGAAGGGUCUACAUGAGGAUCACCCAUGUGGUCUCGAAGGGACAGGAUAUGGAGGGCGUA | 11.1 nM | 37.7 nM | – | – |
| UCGAUCGGAGGAUAUACUAAUACAACUACUGAAGUGUCAAAACAUGAGGAUCACCCAUGUAGAAGGCCGAUAUA | 21.8 nM | 24.3 nM | – | – |
| CGUAACUGCAUAGGAUAUUGAUACAUGAGGAUCACCCAUGUUUUUGGGAUUAGUAAUAUAUUAAGCAAGAAGGAUGGAGUUACG | – | – | 74.2 nM | 39.9 nM |
| AAGGAUCGAGGAUAUACAUAGAUACAGAUACAUGUAGACGUACAUGAGGAUCACCCAUGUAGAAGGCGAUUAUA | 72.6 nM | 220 nM | – | – |
| UUACUGUAAUAGAAGGGUAUUUGGGUUUUACAUGAGGAUCACCCAUGUUUUAUAGGAUAUGUUUAUAGUUUUUAAUCAAGUUUA | 91.1 nM | 68.7 nM | – | – |
| GGCAGAGACGUUAACAUGAGGAUCACCCAUGUCGAAGGAGAUGAGGAUAUCGUAUACGAUGUAUAUGAGAAGGCAUGGUCUGCC | – | – | 18.8 nM | 7.6 nM |
